Data as given in ChEMBL document CHEMBL4190209, “Terpenoids from Euphorbia soongarica and Their Multidrug Resistance Reversal Activity” (J Nat Prod, 2017).

Legend:
KB = assay: Cytotoxicity against human KB cells assessed as growth inhibition after 72 hrs by MTT assay; format: functional, cell-based
[1] = Cytotoxicity against human KBv200 cells assessed as growth inhibition after 72 hrs by MTT assay; format: functional, cell-based; conditions: KBv200, 72 h
Homo sapiens [2] = species on record: Homo sapiens; assay: Inhibition of P-gp in human KBv200 cells assessed as increase in intracellular rhodamine123 accumulation by measuring fluorescence activity ratio at 10 uM incubated for 4 hrs followed by rhodamine123 addition measured after 1 hr by flow cytometry; format: cell-based
In short: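 KBv200 cells were plated at 1.5 × 10^5/mL and left overnight. Compounds were added at 10 μM in DMSO, with verapamil as reference, for 4 h at 37 °C, 5% CO2. Rho123 at 10 μM was then added for 1 h. Cells were washed twice, resuspended in ice-cold PBS and analysed by flow cytometry. FAR = (F treated − F DMSO control)/(F untreated − F DMSO control).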

Homo sapiens [3] = species on record: Homo sapiens; assay: Inhibition of P-gp in human KBv200 cells assessed as potentiation of navelbine-induced cytotoxicity by measuring reduction in navelbine IC50 at 10 uM after 72 hrs by MTT assay relative to control; format: cell-based
In short: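 KBv200 cells were seeded at 2500 cells/well for 12 h. Navelbine was added at 0.003–30 μM (0.003, 0.01, 0.03, 0.1, 0.3, 1, 3, 10, 30), alone or with modulator at 1, 3 or 10 μM, or with verapamil at 10 μM. Incubation was 72 h, followed by MTT read at A570. Navelbine IC50 came from percent growth inhibition. Reversal fold = IC50 of navelbine alone / IC50 of the combination.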

Work on `C[C@H]1CC2=C([C@H]1O)[C@@H](O)[C@]1(C)CC[C@H]3[C@@H]([C@@H](OC(=O)c4ccccc4)[C@]1(C)C2=O)C3(C)C` yielded an IC50 (KB) of 13.5 µM, an IC50 [1] of 16.1 µM and a Ratio (Homo sapiens [2]) of 1.79.
In the case of `CC(=O)O[C@H]1C(=O)[C@@]2(C)[C@H]([C@H](OC(=O)c3ccccc3)[C@]3(O)C[C@H](OC(=O)[C@H](O)[C@@H](NC(=O)c4ccccc4)c4ccccc4)C(C)=C1C3(C)C)[C@]1(OC(C)=O)CO[C@@H]1C[C@@H]2O` [PACLITAXEL], the IC50 (KB) is reported as 0.0036 µM and the IC50 [1] is reported as 2.12 µM.
In the case of `C=C1CC[C@H]2[C@@H](/C=C(\C)C(=O)[C@@]3(OC(C)=O)C[C@H](C)[C@H](O)[C@@H]3[C@H]1O)C2(C)C`, the IC50 (KB) is reported as > 30 µM, the IC50 [1] is reported as > 30 µM and the Ratio (Homo sapiens [2]) is reported as 0.7.
For `C[C@H]1C[C@]2(O)C(=O)[C@@]3(C)[C@H](OC(=O)c4ccccc4)[C@@H]4[C@H](CC[C@@]3(C)[C@H](O)[C@H]2[C@H]1O)C4(C)C`, the IC50 (KB) was 26.6 µM, the IC50 [1] was 29 µM and the Ratio (Homo sapiens [2]) was 0.97.
In the case of `C[C@H]1C[C@]2(OC(=O)c3ccccc3)C(=O)[C@@]3(C)[C@@H]4[C@@H](O)C(C)(C)[C@H]4CC[C@@]3(C)[C@H](O)[C@H]2[C@H]1O`, the IC50 (KB) is reported as 20.1 µM, the IC50 [1] is reported as > 30 µM and the Ratio (Homo sapiens [2]) is reported as 0.63.
With `C/C1=C\[C@@H]2[C@H](CC[C@@]3(C)O[C@@H]3[C@H]3[C@@H](O)[C@@H](C)C[C@]3(OC(=O)/C=C/c3ccccc3)C1=O)C2(C)C` [JOLKINOL B] the IC50 (KB) was 19.8 µM, the IC50 [1] was 18.2 µM and the Ratio (Homo sapiens [2]) was 3.61.
For `C/C1=C/C[C@H]2[C@@H](/C=C(\C)C(=O)[C@@]3(OC(=O)c4ccccc4)C[C@H](C)[C@H](O)[C@@H]3[C@H]1O)C2(C)C`, the IC50 (KB) was 27.2 µM, the IC50 [1] was > 30 µM and the Ratio (Homo sapiens [2]) was 1.13.
In the case of `CC(=O)[C@@H]1CC[C@]2(C)C3=C(CC[C@@]12C)[C@@]1(C)CC[C@H](O)C(C)(C)[C@@H]1CC3=O`, the IC50 (KB) is reported as > 30 µM, the IC50 [1] is reported as > 30 µM and the Ratio (Homo sapiens [2]) is reported as 0.98.
Work on `CC(=O)/C=C/C[C@@H](C)[C@@H]1CC[C@]2(C)C3=C(CC[C@@]12C)[C@@]1(C)CC[C@H](O)C(C)(C)[C@@H]1CC3=O` yielded an IC50 (KB) of 21.6 µM, an IC50 [1] of 22.9 µM and a Ratio (Homo sapiens [2]) of 1.3.
With `CC1=C2C=C3CC[C@@H]4C(C)(C)C(=O)CC[C@@]4(C)[C@@H]3C[C@H]2OC1=O` [HELIOSCOPINOLIDE E] the IC50 (KB) was 22.4 µM, the IC50 [1] was > 30 µM and the Ratio (Homo sapiens [2]) was 0.45.
In the case of `CC1(C)CC[C@]2(C)CC(=O)[C@]3(C)C4=C(CC[C@@]3(C)[C@@H]2C1)[C@@]1(C)CC[C@H](O)C(C)(C)[C@@H]1CC4=O`, the IC50 (KB) is reported as 10.3 µM, the IC50 [1] is reported as 12 µM and the Ratio (Homo sapiens [2]) is reported as 0.95.
With `C[C@H]1C[C@]2(OC(=O)/C=C/c3ccccc3)C(=O)/C(CO)=C/[C@@H]3[C@H](CC[C@@]4(C)O[C@H]4[C@H]2[C@H]1O)C3(C)C` the IC50 (KB) was > 30 µM, the IC50 [1] was > 30 µM and the Ratio (Homo sapiens [2]) was 0.35.
In the case of `C[C@H](/C=C/C=O)[C@@H]1CC[C@]2(C)C3=C(CC[C@@]12C)[C@@]1(C)CC[C@H](O)C(C)(C)[C@@H]1CC3=O`, the IC50 (KB) is reported as > 30 µM, the IC50 [1] is reported as > 30 µM and the Ratio (Homo sapiens [2]) is reported as 1.25.
`C/C1=C\[C@@H]2[C@H](C[C@@H](O)/C(C)=C/[C@H]3[C@@H](OC(=O)c4ccccc4)[C@@H](C)C[C@]3(O)C1=O)C2(C)C` showed an IC50 (KB) of 21.4 µM, an IC50 [1] of 20.6 µM and a Ratio (Homo sapiens [2]) of 0.43.
In the case of `CC1=C2C=C3CC[C@@H]4C(C)(C)[C@@H](O)CC[C@@]4(C)[C@@H]3C[C@H]2OC1=O` [HELIOSCOPINOLIDE B], the IC50 (KB) is reported as 20.8 µM, the IC50 [1] is reported as > 30 µM and the Ratio (Homo sapiens [2]) is reported as 0.49.
In the case of `CC(=O)N[C@@H]1[C@@H]2[C@H](CC[C@@]3(C)[C@H](O)[C@H]4[C@@H](OC(=O)/C=C/c5ccccc5)[C@@H](C)C[C@]4(O)C(=O)[C@@]13C)C2(C)C`, the IC50 (KB) is reported as > 30 µM, the IC50 [1] is reported as > 30 µM and the Ratio (Homo sapiens [2]) is reported as 1.51.
With `C/C1=C\[C@@H]2[C@H](C[C@@H](O)[C@@]3(C)O[C@@H]3[C@H]3[C@@H](OC(=O)c4ccccc4)[C@@H](C)C[C@]3(O)C1=O)C2(C)C` the IC50 (KB) was > 30 µM, the IC50 [1] was > 30 µM and the Ratio (Homo sapiens [2]) was 0.44.
`C[C@H]1C[C@]2(OC(=O)/C=C/c3ccccc3)C(=O)[C@@]3(C)[C@@H]4[C@@H](O)C(C)(C)[C@H]4CC[C@@]3(C)[C@H](O)[C@H]2[C@H]1O` gave an IC50 (KB) of 10.9 µM, an IC50 [1] of 10.6 µM and a Ratio (Homo sapiens [2]) of 1.47.
`CC(=O)O[C@]12C[C@H](C)[C@H](O)[C@@H]1/C=C(\C)CC[C@H]1[C@@H](/C=C(\C)C2=O)C1(C)C` [JOLKINOL D] gave an IC50 (KB) of 25.9 µM, an IC50 [1] of 19.9 µM and a Ratio (Homo sapiens [2]) of 0.66.
For `CC(=O)O[C@]12C[C@H](C)[C@H](O)[C@@H]1[C@@H](O)/C(C)=C/C[C@H]1[C@@H](/C=C(\C)C2=O)C1(C)C`, the IC50 (KB) was > 30 µM, the IC50 [1] was > 30 µM and the Ratio (Homo sapiens [2]) was 1.27.
`COc1ccc(CCN(C)CCCC(C#N)(c2ccc(OC)c(OC)c2)C(C)C)cc1OC` (stereo not drawn) gave a Ratio (Homo sapiens [2]) of 2.25 and a fold change (FC) (Homo sapiens [3]) of 259.
In the case of `C=C1CC[C@H]2[C@@H]([C@@H]3[C@@H]1C1=C(C[C@H](C)C1=O)[C@@H](O)[C@@]3(C)O)C2(C)C`, the IC50 (KB) is reported as > 30 µM, the IC50 [1] is reported as > 30 µM and the Ratio (Homo sapiens [2]) is reported as 0.76.
With `C[C@@H]1C[C@]2(O)C(=O)[C@@]3(C)[C@H](OC(=O)c4ccccc4)[C@@H]4[C@H](CC[C@@]3(C)[C@H](O)[C@H]2[C@H]1O)C4(C)C` the IC50 (KB) was > 30 µM, the IC50 [1] was 29.2 µM and the Ratio (Homo sapiens [2]) was 0.94.
With `C/C1=C\[C@@H]2[C@H](CC[C@@]3(C)O[C@@H]3[C@H]3[C@@H](O)[C@@H](C)C[C@]3(OC(=O)c3ccccc3)C1=O)C2(C)C` [LATILAGASCENE F] the IC50 (KB) was > 30 µM, the IC50 [1] was > 30 µM and the Ratio (Homo sapiens [2]) was 1.3.
For `CC(=O)CC/C(=C/C1=C(C)CCC1=O)C(C)C` [LITSEACHROMOLAEVANE B], the IC50 (KB) was > 30 µM, the IC50 [1] was > 30 µM and the Ratio (Homo sapiens [2]) was 0.4.
